40 molecules from ChEMBL document CHEMBL1154683, “Bis(dialkylaminethiocarbonyl)disulfides as potent and selective monoglyceride lipase inhibitors” (J Med Chem, 2009) can be followed below.

Some results are limits rather than exact numbers.

Experiment [1] has as its target T1, Fatty-acid amide hydrolase 1 (Homo sapiens, UniProt O00519).
T1 sequence (O00519 whole entry): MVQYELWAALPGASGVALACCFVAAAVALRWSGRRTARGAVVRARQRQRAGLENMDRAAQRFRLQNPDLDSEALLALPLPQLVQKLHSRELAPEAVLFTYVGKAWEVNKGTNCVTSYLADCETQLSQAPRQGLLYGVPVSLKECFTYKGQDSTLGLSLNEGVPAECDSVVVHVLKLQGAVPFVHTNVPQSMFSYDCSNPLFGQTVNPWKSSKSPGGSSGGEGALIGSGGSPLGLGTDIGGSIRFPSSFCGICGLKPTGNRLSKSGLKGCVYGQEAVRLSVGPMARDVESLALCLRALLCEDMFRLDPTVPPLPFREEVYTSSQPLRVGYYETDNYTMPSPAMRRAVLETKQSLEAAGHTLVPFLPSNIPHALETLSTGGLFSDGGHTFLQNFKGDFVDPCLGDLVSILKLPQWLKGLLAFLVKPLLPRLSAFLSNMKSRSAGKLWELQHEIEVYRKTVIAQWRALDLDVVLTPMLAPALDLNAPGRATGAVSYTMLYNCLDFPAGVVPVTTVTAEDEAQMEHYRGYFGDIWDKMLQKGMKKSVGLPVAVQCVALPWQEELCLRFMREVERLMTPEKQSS
Put plainly: Inhibition of human recombinant FAAH-maltose binding protein.

Experiment [2] addresses T2, Monoglyceride lipase (Homo sapiens) (UniProt Q99685).
T2 sequence (whole entry): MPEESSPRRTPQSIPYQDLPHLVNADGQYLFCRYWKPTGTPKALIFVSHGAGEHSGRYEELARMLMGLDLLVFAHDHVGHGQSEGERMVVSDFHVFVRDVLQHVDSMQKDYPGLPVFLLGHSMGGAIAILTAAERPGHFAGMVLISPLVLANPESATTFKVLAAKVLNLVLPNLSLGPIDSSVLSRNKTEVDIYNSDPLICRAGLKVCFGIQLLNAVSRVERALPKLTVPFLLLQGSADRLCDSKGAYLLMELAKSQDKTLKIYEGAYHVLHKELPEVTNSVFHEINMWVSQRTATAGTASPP
Put plainly: Inhibition of human MGL activity using [3H]2-oleoylglycerol substrate at 10 uM by liquid scintillation counting. The procedure, abridged: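 Single-point screen on recombinant human MGL at 10 μM, with a parallel screen at 100 μM.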

Experiment [3] addresses T3, Monoglyceride lipase (Homo sapiens, UniProt Q99685).
T3 sequence (Q99685 whole entry): T2 sequence (whole entry)
The experiment in a line: Inhibition of human MGL activity using [3H]2-oleoylglycerol substrate by liquid scintillation counting. In short, it runs like this:
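Recombinant human MGL was used, and inhibition was expressed as pIC50.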

The species entered for experiment [4] is Homo sapiens. Put plainly: Selectivity ratio for human MGL activity to human recombinant FAAH.

As to `S=C(SSC(=S)N1CCCC1)N1CCCC1` [BIS(PYRROLIDINYLTHIOCARBONYL)DISULFIDE], the IC50 – broadly, the concentration that gives 50% inhibition – is more than 1000 µM in experiment [1] and 0.912 µM in experiment [3]. Further, the inhibition (in general, the drop in the measured response relative to a control, in per cent) in experiment [2] is more than 50%.

Regarding `S=C(SSC(=S)N1CCSCC1)N1CCSCC1`, the IC50 in experiment [1] is 25.1 µM; in experiment [3], 0.316 µM. Further, the inhibition in experiment [2] was more than 50%.

As to `CCN(CC)C(=S)CSC(=S)N(CC)CC` [(DIETHYLTHIOCARBAMOYL)METHYLENE DIETHYLCARBAMODITHIOATE], the IC50 in experiment [1] was more than 1000 µM; in experiment [3], 19.1 µM. Further, the inhibition in experiment [2] was more than 50%.

Consider `O=C(CSC(=S)N1CCOCC1)N1CCOCC1`, for which the IC50 in experiment [1] is more than 1000 µM; in experiment [3] it was 219 µM. The inhibition in experiment [2] was more than 50%.

Take `CCN(Cc1ccccc1)C(=S)SSC(=S)N(CC)Cc1ccccc1`: the IC50 in experiment [1] is more than 1000 µM; in experiment [3], 4.07 µM. Also, the inhibition in experiment [2] is more than 50%.

Regarding `CCCCCCCCCCCCCCCCN(CC)C(=S)SSC(=S)N(CC)CCCCCCCCCCCCCC`, the IC50 in experiment [1] is more than 1000 µM; in experiment [3], 10.5 µM. Also, the inhibition in experiment [2] was more than 50%.

As for `CN(C)C(=S)SC(=S)N(C)C` [BIS(DIMETHYLAMINETHIOCARBONYL)MONOSULFIDE], the IC50 in experiment [1] was more than 1000 µM; in experiment [3], 12.3 µM. Moreover, the inhibition in experiment [2] was more than 50%.

For `S=C(SSC(=S)N1CCN(Cc2ccccc2)CC1)N1CCN(Cc2ccccc2)CC1`, the IC50 was 170 µM in experiment [1] and 5.01 µM in experiment [3]. This molecule showed an inhibition in experiment [2] of more than 50%.

Turning to `CC1CCCC(C)N1C(=S)SSC(=S)N1C(C)CCCC1C` (stereo not drawn), the IC50 in experiment [1] is more than 1000 µM; in experiment [3], 0.479 µM. Further, the inhibition in experiment [2] is more than 50%.

With `CN(C)C(=S)SC(=S)N1CCOCC1`, the IC50 in experiment [1] is more than 1000 µM; in experiment [3] it was 6.46 µM. In experiment [2], this molecule registered an inhibition of more than 50%.

For `CCN(CC)C(=S)SSC(=S)N(CC)CC`, the IC50 in experiment [1] was 363 µM; in experiment [3], 1.26 µM. The same molecule returned an inhibition in experiment [2] of more than 50%.

For `S=C(CSC(=S)N1CCOCC1)N1CCOCC1`, the IC50 in experiment [1] was more than 1000 µM; in experiment [3] it was 15.5 µM. The inhibition in experiment [2] was more than 50%.

Turning to `S=C(SSC(=S)N1CCOCC1)N1CCOCC1`, the IC50 in experiment [1] is 79.4 µM; in experiment [3] it was 0.219 µM. The molecule further registered an inhibition in experiment [2] of more than 50%.

For `CCN(CC)C(=S)SC` [METHYLDIETHYL CARBAMODITHIOATE], the IC50 in experiment [1] and in experiment [3] was more than 1000 µM each time.

Turning to `C1CCN(SSN2CCCCC2)CC1`, the IC50 in experiment [1] was more than 1000 µM; in experiment [3], 9.55 µM. For the same molecule, in experiment [2], the inhibition was more than 50%.

Consider `CSC(=S)N1CCOCC1`, for which the IC50 in experiment [1] and in experiment [3] was more than 1000 µM throughout. Besides, in experiment [2], the inhibition was more than 50%.

Turning to `S=C(SCSC(=S)N1CCOCC1)N1CCOCC1`, the IC50 was more than 1000 µM in experiment [1] and 102 µM in experiment [3]. This molecule also came in with an inhibition in experiment [2] of more than 50%.

As to `CN(C(=S)SSC(=S)N(C)C1CCCCC1)C1CCCCC1`, the IC50 in experiment [1] was 4.79 µM; in experiment [3] it was 0.141 µM. The molecule also displayed an inhibition in experiment [2] of more than 50%.

On to `CN1CCN(C(=S)SCSC(=S)N2CCN(C)CC2)CC1`, for which the IC50 is more than 1000 µM in experiment [1] and 95.5 µM in experiment [3]. For the same molecule, the inhibition in experiment [2] was more than 50%.

As for `S=C(SSC(=S)N1CCN(C2CCCCC2)CC1)N1CCN(C2CCCCC2)CC1`, the IC50 is more than 1000 µM in experiment [1] and 0.166 µM in experiment [3]. For the same molecule, the inhibition in experiment [2] is more than 50%.

Take `CC1CCN(C(=S)SSC(=S)N2CCC(C)CC2)CC1`: the IC50 is more than 1000 µM in experiment [1] and 0.269 µM in experiment [3]. Besides, the inhibition in experiment [2] is more than 50%.

Take `S=C(SSC(=S)N1CCC(Cc2ccccc2)CC1)N1CCC(Cc2ccccc2)CC1`: the IC50 is more than 1000 µM in experiment [1] and 6.92 µM in experiment [3]. This molecule returned an inhibition in experiment [2] of more than 50%.

With `CN(C(=S)SSC(=S)N(C)c1ccccc1)c1ccccc1`, the values for the IC50 in experiment [1] and in experiment [3] were 33.9 µM and 0.741 µM, respectively. In experiment [2], this molecule had an inhibition of more than 50%.

Turning to `CCN(CC)SSN(CC)CC`, the IC50 is more than 1000 µM in experiment [1] and 7.94 µM in experiment [3]. The same molecule showed an inhibition in experiment [2] of more than 50%.

`CCN(CC)C(=S)SCSC(=S)N(CC)CC`: the IC50 in experiment [1] was more than 1000 µM; in experiment [3] it was 20.9 µM. Also, in experiment [2], the inhibition is more than 50%.

`O=C(Nc1cccc(-c2ccccc2)c1)OC1CCCCC1`: the IC50 was 5.75 µM in experiment [1] and 10 µM in experiment [3]. In addition, the Selectivity ratio in experiment [4] stood at 0.57.

In the case of `CN(Cc1ccccc1)C(=S)SSC(=S)N(C)Cc1ccccc1`, the values for the IC50 in experiment [1] and in experiment [3] were more than 1000 µM and 0.437 µM, respectively. This molecule also returned an inhibition in experiment [2] of more than 50%.

For the molecule `S=C(SSC(=S)N1CCCc2ccccc21)N1CCCc2ccccc21`, the IC50 in experiment [1] is more than 1000 µM; in experiment [3], 0.741 µM. The inhibition in experiment [2] was more than 50%.

In experiment [3], `CN(C)C(=O)n1nnnc1Cc1ccc(-c2ccccc2)cc1` gave an IC50 of 0.055 µM.

Take `S=C(SSC(=S)N1CCCCC1)N1CCCCC1` [BIS(PIPERIDINYLTHIOCARBONYL)DISULFIDE]: the IC50 is more than 1000 µM in experiment [1] and 0.316 µM in experiment [3]. In experiment [2], this molecule displayed an inhibition of more than 50%.

As to `S=C(SSC(=S)N1CCN(c2ccccc2)CC1)N1CCN(c2ccccc2)CC1`, the results for the IC50 in experiment [1] and in experiment [3] were 135 µM and 0.49 µM, respectively. The inhibition in experiment [2] was more than 50%.

As for `CCCCC/C=C\C/C=C\C/C=C\C/C=C\CCCC(=O)C(F)(F)F` [ARACHIDONYL TRIFLUOROMETHYLKETONE], the IC50 was 0.0123 µM in experiment [1] and 6.46 µM in experiment [3]. Moreover, in experiment [4], the Selectivity ratio was found to be 0.002.

As to `C1CN(SSN2CCOCC2)CCO1` [DITHIODIMORPHOLINE], the IC50 in experiment [1] is more than 1000 µM; in experiment [3], 11.2 µM. The inhibition in experiment [2] was more than 50%.

For `CN(C)C(=S)SSC(=S)N(C)C` [THIRAM], the IC50 is 44.7 µM in experiment [1] and 0.977 µM in experiment [3]. In addition, the inhibition in experiment [2] is more than 50%. Moreover, the Selectivity ratio in experiment [4] is 45.

With `CCN(CC)C(=O)CSC(=S)N(CC)CC` [(DIETHYLCARBAMOYL)METHYLENE DIETHYLCARBAMODITHIOATE], the values for the IC50 in experiment [1] and in experiment [3] were more than 1000 µM and 631 µM, respectively. Also, the inhibition in experiment [2] is more than 50%.

With `CCCCC/C=C\C/C=C\C/C=C\C/C=C\CCCCN1C(=O)CCC1=O`, the IC50 in experiment [1] was 2.19 µM; in experiment [3], 1.12 µM. Besides, the Selectivity ratio in experiment [4] was 1.95.

As to `S=C(SSC(=S)N1CCCCCC1)N1CCCCCC1`, the IC50 in experiment [1] is more than 1000 µM; in experiment [3], 0.813 µM. For the same molecule, the inhibition in experiment [2] was more than 50%.

For the molecule `S=C(SSC(=S)N1CCc2ccccc2C1)N1CCc2ccccc2C1`, the IC50 was more than 1000 µM in experiment [1] and 0.347 µM in experiment [3]. The inhibition in experiment [2] was more than 50%.

As to `S=C(SSC(=S)N(Cc1ccccc1)Cc1ccccc1)N(Cc1ccccc1)Cc1ccccc1` [BIS(DIBENZYLAMINETHIOCARBONYL)DISULFIDE], the IC50 in experiment [1] was more than 1000 µM; in experiment [3], 9.55 µM. The same molecule yielded an inhibition in experiment [2] of more than 50%.

As for `COc1nn(-c2ccc(NC(=O)OCc3ccccc3)c(C)c2)c(=O)o1`, the IC50 is 0.0776 µM in experiment [1] and 0.0204 µM in experiment [3]. In addition, in experiment [4], the Selectivity ratio turned out to be 3.
